Source: ChEMBL document CHEMBL4038341, “Optimization of Allosteric With-No-Lysine (WNK) Kinase Inhibitors and Efficacy in Rodent Hypertension Models” (J Med Chem, 2017)
Values after ≈ are worked out from the molar mass of the structure shown. Values belong to the compound of their own block, whether it stands above or below them. Active and inactive are the calls of the source. The calls are words filed in the database; no cut-off is given here.

Assays:
[1] = biological target: T1, Serine/threonine-protein kinase WNK1 (Homo sapiens, UniProt Q9H4A3); assay: Allosteric inhibition of recombinant human N-terminal GST-tagged WNK1 catalytic domain (1 to 491 residues) expressed in baculovirus expression system using fluorescein-labeled OSR1 peptide as substrate after 3 hrs by mobility shift assay
[2] = biological target: T1, Serine/threonine-protein kinase WNK1; assay: Allosteric inhibition of WNK1 (unknown origin) expressed in HEK293 cells co-expressing flag-OSR1 assessed as reduction in sorbitol-stimulated OSR1 phosphorylation preincubated with compound for 2.5 hrs followed co-administration with sorbitol measured after 1 hr by AlphaLISA assay; format: cell-based
Rattus norvegicus [3] = assay: Increase in heart rate in […] rat at 100 mg/kg, po measured for 7 hrs post dose; format: functional, organism-based; settings: tested as the 2H-labelled form
Rattus norvegicus [4] = assay: Anti-hypertensive activity in […] rat assessed as reduction in blood pressure at 100 mg/kg, po measured for 7 hrs post dose; format: functional, organism-based; settings: tested as the 2H-labelled form
Mus musculus [5] = assay: Anti-hypertensive activity in human WNK1 transgenic FVB mouse assessed plasma concentration required for SBP reducing activity at 30 mg/kg, po via gavage measured after 7 hrs; format: functional, organism-based; settings: tested as the 2H-labelled form
In short: (§1)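 A separate cohort of human WNK1-overexpressing FVB mice was dosed 30 mg kg−1 p.o. Venous blood samples were taken over time to 7 h for plasma drug concentration. n = 3.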

Rattus norvegicus [6] = assay: Anti-hypertensive activity in SHR rat assessed as induction of diuresis administered orally as single dose on day 2,3 and 4 measured for 7 hrs post dose; format: functional; settings: tested as the 2H-labelled form
In short: (§2)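 Spontaneously hypertensive rats got single ascending oral doses on successive days (vehicle, then 10, 30, then 100 mg kg−1). Urine was collected in metabolic cages over 7 h for volume and sodium and potassium excretion. n = 4 per group, mean ± SEM, one-way ANOVA with Bonferroni post-test versus vehicle.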

[7] = AUC in Sprague-Dawley rat at 1.5 mg/kg, po measured up to 7 hrs post dose by HPLC analysis; format: ADME, organism-based; design: time < 7 hr, dose 1.5 mg/kg, route oral; settings: in vivo
Mus musculus [8] = assay: Anti-hypertensive activity in po dosed human WNK1 transgenic FVB mouse assessed as reduction in blood pressure administered via gavage measured every 10 minutes for 15 seconds after 6 to 12 hrs; format: functional, organism-based; settings: tested as the 2H-labelled form
In short: (§3)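 Conscious FVB mice overexpressing human WNK1, with implanted radiotelemetry devices, received single oral doses of 10, 30 or 100 mg kg−1. Systolic blood pressure was read as peak and time-weighted average against the 24 h before treatment. n = 4 per group, mean ± SEM, two-way ANOVA with Bonferroni post-test versus vehicle.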

Rattus norvegicus [9] = assay: Anti-hypertensive activity in […] rat assessed as reduction in stroke volume at 100 mg/kg, po measured for 7 hrs post dose; format: functional, organism-based; settings: tested as the 2H-labelled form
[10] = Clearance in Sprague-Dawley rat at 0.5 mg/kg, iv measured up to 7 hrs post dose by HPLC analysis; format: ADME, organism-based; settings: in vivo
[11] = Oral bioavailability in Sprague-Dawley rat at 1.5 mg/kg measured up to 7 hrs post dose by HPLC analysis; format: ADME, organism-based; settings: in vivo
[12] = Equilibrium solubility of compound at pH 6.8; format: physicochemical; settings: buffer
Rattus norvegicus [13] = assay: Anti-hypertensive activity in […] rat assessed as induction of natriuresis administered orally as single dose on day 2,3 and 4 measured for 7 hrs post dose; format: functional; settings: tested as the 2H-labelled form
In short: as §2

[14] = Half life in rat liver microsomes; format: ADME, microsome
Mus musculus [15] = assay: Anti-hypertensive activity in po dosed human WNK1 transgenic FVB mouse assessed as reduction in blood pressure administered via gavage measured every 10 minutes for 15 seconds after 2 hrs; format: functional, organism-based; settings: tested as the 2H-labelled form
In short: as §3

Rattus norvegicus [16] = assay: Anti-hypertensive activity in […] rat assessed as induction of kaliuresis administered orally as single dose on day 2,3 and 4 measured for 7 hrs post dose; format: functional; settings: tested as the 2H-labelled form
In short: as §2

[17] = biological target: Tyrosine-protein kinase BTK (Homo sapiens) (UniProt Q06187); assay: Inhibition of human full length BTK expressed in mammalian expression system at 10 uM by kinomescan assay
In short: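 Binding panel of 440 human kinases (KINOMEscan) at a 10 μM screening concentration. Percent inhibition per kinase, with >35% inhibition flagged as significant.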

[18] = Cmax in Sprague-Dawley rat at 1.5 mg/kg, po measured up to 7 hrs post dose by HPLC analysis; format: ADME, organism-based; design: dose 1.5 mg/kg, route oral; settings: in vivo
[19] = biological target: Tyrosine-protein kinase Fer (Homo sapiens) (UniProt P16591); assay: Inhibition of human FER (542 to 822 residues) expressed in bacterial expression system at 10 uM by kinomescan assay
In short: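 KINOMEscan panel of 440 human kinases, with test compound screened at a single concentration of 10 μM. Read-out is percent inhibition. Hits above 35% inhibition are flagged.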

Rattus norvegicus [20] = assay: Anti-hypertensive activity in […] rat assessed as reduction in total peripheral resistance at 100 mg/kg, po measured for 7 hrs post dose; format: functional, organism-based; settings: tested as the 2H-labelled form
Rattus norvegicus [21] = assay: Anti-hypertensive activity in […] rat assessed as induction of diuresis at 10 mg/kg, po administered as single dose on day 2,3 and 4 measured for 7 hrs post dose; format: functional, organism-based
In short: as §2

Rattus norvegicus [22] = assay: Anti-hypertensive activity in […] rat assessed as induction of natriuresis at 10 mg/kg, po administered as single dose on day 2,3 and 4 measured for 7 hrs post dose; format: functional, organism-based
In short: as §2

[23] = Ratio of Cp in human WNK1 expressing transgenic FVB mouse at 30 mg/kg, po to IC50 for WNK1 (unknown origin) expressed in HEK293 cells
In short: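 Separate PK cohort of FVB mice overexpressing human WNK1, given a single oral dose of 30 mg kg−1 (n = 3); venous blood sampled over time for plasma concentration. Plasma level compared against the cellular IC50 from AlphaLISA readout of WNK-mediated phosphorylation of exogenous OSR1 in HEK293 cells.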

[24] = Plasma concentration in human WNK1 transgenic FVB mouse at 30 mg/kg, po via gavage at 7 hrs post dose; format: ADME, organism-based
In short: as §1

[25] = Plasma concentration in human WNK1 transgenic FVB mouse at 30 mg/kg, po via gavage up to 7 hrs; format: ADME, organism-based
In short: as §1

[26] = biological target: T1, Serine/threonine-protein kinase WNK1; assay: Allosteric inhibition of recombinant human N-terminal GST-tagged WNK1 catalytic domain (1 to 491 residues) expressed in baculovirus expression system using fluorescein-labeled OSR1 peptide as substrate after 3 hrs by HTRF assay
Mus musculus [27] = assay: Anti-hypertensive activity in human WNK1 transgenic FVB mouse assessed as reduction in systolic blood pressure at 30 mg/kg, po via gavage measured every 10 minutes for 15 seconds; format: functional, organism-based
In short: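 Conscious FVB mice transgenic for human WNK1, fitted with implanted radiotelemetry devices, received single oral doses. Systolic blood pressure was expressed as peak and time-weighted average change against the 24 h pre-dose baseline. Heart rate was also monitored. n = 4 per group, mean ± SEM, two-way ANOVA with Bonferroni post-test versus vehicle. Plasma exposure was measured in a separate cohort (n = 3).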

[28] = biological target: T1, Serine/threonine-protein kinase WNK1; assay: Non-competitive inhibition of recombinant human N-terminal GST-tagged WNK1 (1 to 491 residues) expressed in baculovirus expression system using fluorescein-labeled OSR1 peptide as substrate measured every 3 mins from 90 to 250 mins in presence of varying concentration of ATP by Michaelis-Menten plot-based analysis

T1 sequence (Q9H4A3 whole entry, the tested form may be a part): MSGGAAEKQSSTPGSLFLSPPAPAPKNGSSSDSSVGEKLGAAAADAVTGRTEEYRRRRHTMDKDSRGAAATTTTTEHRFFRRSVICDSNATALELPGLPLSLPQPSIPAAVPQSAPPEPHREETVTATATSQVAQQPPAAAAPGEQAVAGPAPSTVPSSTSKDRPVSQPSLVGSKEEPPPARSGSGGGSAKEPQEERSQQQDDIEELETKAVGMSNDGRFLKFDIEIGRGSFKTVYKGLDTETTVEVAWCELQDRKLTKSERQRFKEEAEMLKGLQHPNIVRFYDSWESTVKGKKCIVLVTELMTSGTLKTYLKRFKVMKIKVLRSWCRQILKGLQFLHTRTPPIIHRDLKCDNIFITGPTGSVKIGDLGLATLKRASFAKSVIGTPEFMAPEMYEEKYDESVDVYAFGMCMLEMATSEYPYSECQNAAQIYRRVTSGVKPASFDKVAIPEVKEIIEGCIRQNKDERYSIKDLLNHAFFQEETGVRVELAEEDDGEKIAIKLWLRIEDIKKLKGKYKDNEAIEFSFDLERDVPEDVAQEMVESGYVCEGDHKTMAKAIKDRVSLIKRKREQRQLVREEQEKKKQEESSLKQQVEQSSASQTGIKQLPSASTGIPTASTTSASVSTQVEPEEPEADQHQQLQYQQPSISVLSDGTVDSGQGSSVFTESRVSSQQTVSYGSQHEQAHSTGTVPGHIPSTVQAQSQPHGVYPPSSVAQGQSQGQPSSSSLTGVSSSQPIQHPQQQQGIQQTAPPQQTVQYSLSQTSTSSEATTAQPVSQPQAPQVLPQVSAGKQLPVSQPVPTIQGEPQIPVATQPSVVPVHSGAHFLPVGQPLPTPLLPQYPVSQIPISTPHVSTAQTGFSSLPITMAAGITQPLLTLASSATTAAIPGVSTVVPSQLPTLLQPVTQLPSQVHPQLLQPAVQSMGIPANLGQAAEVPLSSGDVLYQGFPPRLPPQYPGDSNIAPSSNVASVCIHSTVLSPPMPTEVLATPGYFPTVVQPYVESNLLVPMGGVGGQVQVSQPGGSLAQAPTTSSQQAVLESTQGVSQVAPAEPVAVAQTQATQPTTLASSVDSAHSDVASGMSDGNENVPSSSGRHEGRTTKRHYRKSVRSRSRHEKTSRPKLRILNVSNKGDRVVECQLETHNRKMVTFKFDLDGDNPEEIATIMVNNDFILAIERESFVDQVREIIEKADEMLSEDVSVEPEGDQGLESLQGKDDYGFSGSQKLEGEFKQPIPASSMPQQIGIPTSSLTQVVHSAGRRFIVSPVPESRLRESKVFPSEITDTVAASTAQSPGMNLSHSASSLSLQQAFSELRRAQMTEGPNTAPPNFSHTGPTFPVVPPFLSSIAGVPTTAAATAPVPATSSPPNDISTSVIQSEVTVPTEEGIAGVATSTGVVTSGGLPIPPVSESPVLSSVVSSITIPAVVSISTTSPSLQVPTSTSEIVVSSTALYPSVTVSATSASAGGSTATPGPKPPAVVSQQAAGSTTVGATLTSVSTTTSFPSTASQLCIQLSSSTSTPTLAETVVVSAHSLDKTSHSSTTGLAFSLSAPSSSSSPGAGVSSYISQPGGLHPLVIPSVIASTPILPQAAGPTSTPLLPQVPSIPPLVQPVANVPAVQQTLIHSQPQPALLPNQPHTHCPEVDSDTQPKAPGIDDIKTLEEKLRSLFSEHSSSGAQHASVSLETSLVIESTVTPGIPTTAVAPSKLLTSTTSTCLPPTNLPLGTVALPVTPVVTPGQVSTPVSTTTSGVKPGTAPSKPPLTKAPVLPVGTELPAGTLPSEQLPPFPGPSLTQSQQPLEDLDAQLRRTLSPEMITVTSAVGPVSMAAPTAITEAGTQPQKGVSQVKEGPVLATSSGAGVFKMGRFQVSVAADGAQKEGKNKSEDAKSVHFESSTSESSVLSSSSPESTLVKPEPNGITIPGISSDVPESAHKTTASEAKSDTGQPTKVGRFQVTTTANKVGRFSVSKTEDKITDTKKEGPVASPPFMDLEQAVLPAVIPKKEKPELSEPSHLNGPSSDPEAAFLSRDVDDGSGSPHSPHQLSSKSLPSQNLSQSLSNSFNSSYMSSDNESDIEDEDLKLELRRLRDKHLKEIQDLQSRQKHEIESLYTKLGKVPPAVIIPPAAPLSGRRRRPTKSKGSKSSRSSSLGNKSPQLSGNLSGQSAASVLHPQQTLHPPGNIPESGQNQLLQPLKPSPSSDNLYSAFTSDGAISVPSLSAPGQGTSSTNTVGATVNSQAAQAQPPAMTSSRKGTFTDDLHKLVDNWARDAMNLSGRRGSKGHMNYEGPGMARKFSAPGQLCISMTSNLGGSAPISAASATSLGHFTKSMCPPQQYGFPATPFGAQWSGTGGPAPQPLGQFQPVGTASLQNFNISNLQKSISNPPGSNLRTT
Chain of Tyrosine-protein kinase BTK (Homo sapiens) (Q06187 whole entry): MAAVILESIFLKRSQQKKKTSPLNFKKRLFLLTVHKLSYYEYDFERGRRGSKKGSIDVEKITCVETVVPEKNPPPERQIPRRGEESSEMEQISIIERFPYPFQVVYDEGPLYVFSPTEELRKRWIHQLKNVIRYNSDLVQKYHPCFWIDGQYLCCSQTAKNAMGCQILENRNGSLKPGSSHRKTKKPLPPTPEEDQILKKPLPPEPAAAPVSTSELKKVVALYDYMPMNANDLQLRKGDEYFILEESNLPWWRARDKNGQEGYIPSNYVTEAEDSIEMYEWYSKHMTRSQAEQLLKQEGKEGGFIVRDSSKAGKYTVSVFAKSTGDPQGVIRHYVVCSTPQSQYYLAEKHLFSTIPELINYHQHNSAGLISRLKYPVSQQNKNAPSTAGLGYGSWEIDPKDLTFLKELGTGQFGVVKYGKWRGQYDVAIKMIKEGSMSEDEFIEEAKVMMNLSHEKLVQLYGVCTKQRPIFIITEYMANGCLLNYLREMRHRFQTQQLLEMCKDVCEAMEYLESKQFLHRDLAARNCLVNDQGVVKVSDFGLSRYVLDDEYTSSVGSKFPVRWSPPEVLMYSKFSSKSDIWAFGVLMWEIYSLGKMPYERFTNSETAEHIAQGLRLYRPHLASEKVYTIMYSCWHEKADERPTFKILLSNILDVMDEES
Chain of Tyrosine-protein kinase Fer (Homo sapiens) (P16591 whole entry, looked up, the tested form may be a part): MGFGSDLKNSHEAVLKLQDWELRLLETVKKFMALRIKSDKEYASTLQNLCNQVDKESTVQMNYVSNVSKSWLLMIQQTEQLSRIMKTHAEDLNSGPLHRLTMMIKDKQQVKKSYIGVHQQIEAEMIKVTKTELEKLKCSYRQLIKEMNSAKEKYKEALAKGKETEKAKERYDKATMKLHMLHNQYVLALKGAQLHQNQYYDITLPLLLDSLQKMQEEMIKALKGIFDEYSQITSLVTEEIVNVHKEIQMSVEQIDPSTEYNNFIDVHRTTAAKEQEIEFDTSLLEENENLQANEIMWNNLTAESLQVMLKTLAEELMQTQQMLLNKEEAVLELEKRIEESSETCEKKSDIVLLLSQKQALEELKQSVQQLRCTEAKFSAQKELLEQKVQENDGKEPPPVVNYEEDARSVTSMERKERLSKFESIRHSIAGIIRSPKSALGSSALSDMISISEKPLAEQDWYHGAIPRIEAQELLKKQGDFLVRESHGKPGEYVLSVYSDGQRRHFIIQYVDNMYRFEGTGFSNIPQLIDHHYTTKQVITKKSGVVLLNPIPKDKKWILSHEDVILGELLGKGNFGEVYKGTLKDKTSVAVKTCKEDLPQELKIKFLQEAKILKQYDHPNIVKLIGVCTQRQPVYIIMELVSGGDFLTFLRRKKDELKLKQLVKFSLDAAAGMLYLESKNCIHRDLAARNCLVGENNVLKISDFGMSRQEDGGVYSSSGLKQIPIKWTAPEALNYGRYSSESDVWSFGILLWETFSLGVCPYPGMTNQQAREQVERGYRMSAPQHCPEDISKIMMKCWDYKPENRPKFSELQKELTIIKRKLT

SMILES: CNc1nc(-c2cc(C(=O)N3CCN(Cc4ccc(Cl)cc4)CC3)c(Cl)cn2)cs1
IC50 [2]: 352 nM
Activity (Rattus norvegicus [3]): Active
Activity (Rattus norvegicus [4]): Active
Cp (Mus musculus [5]): > 2 µM
Activity (Rattus norvegicus [6]): Dose-dependent effect
AUC at 7 h [7]: 0.279 µM·h
Activity (Mus musculus [8]): Dose-dependent effect
Activity (Rattus norvegicus [9]): Active
clearance [10]: 36 mL/min/kg
bioavailability [11]: 21%
solubility thermodynamic [12]: 55 µM (≈ 25.4 µg/mL)
Activity (Rattus norvegicus [13]): Dose-dependent effect
half-life [14]: 13 min
Activity (Mus musculus [15]): Dose-dependent effect
Activity (Rattus norvegicus [16]): Dose-dependent effect
inhibition [17]: Active
IC50 [1]: 4 nM
Cmax [18]: 113 nM
inhibition [19]: Active
Activity (Rattus norvegicus [20]): Active

SMILES: COc1cccc(-c2cc(C(=O)N3CCN(Cc4ccc(Cl)cc4)CC3)ccn2)c1
IC50 [1]: 971 nM

SMILES: N=C(N)NC(=O)c1nc(Cl)c(N)nc1N
Activity (Rattus norvegicus [21]): Active
Activity (Rattus norvegicus [22]): Active

SMILES: [2H]C([2H])([2H])Nc1nc(-c2cc(C(=O)N3CCN(Cc4ccc(Cl)cc4)CC3)c(Cl)cn2)cs1
IC50 [2]: 589 nM
Ratio [23]: 3
AUC at 7 h [7]: 0.811 µM·h
clearance [10]: 24 mL/min/kg
concentration at 7 h [24]: 1000 nM
bioavailability [11]: 45%
solubility thermodynamic [12]: 19 µM (≈ 8.84 µg/mL)
half-life [14]: 15 min
concentration at 7 h [25]: 1000 nM
IC50 [1]: 6 nM
Cmax [18]: 308 nM

SMILES: CNc1nc(-c2cc(C(=O)N3CCN(Cc4ccc(Cl)cc4)CC3)ccn2)cs1
IC50 [1]: 106 nM

SMILES: CNc1nc(-c2ccc3c(c2)CCN3C(=O)c2ccccc2OCc2ccc(Cl)cc2)cs1
AUC at 7 h [7]: 0.014 µM·h
clearance [10]: 108 mL/min/kg
bioavailability [11]: 1.4%
IC50 [1]: 420 nM
Cmax [18]: 2 nM

SMILES: COc1cccc(-c2cc(-n3cc(CNCC(C)C)c4ccccc43)c(C)cn2)c1
IC50 [2]: 1390 nM
solubility thermodynamic [12]: 550 µM (≈ 220 µg/mL)
half-life [14]: 15 min
IC50 [1]: 95 nM
Activity (Mus musculus [27]): Active

SMILES: COc1cccc(-c2cccc(-n3cc(CNCC4CCCCC4)c4ccccc43)c2)c1
Ki [28]: 32.4 nM
IC50 [1]: 162 nM

Now from value to compound:

IC50 [1]: 2140 nM
SMILES: c1ccc(-c2cccc(-n3cc(CNCC4CCCCC4)c4ccccc43)c2)cc1

IC50 [1]: 750 nM
SMILES: COc1cccc(-c2cc(C(=O)N(C)[C@@H]3CCN(Cc4ccc(Cl)cc4)C3)c3ccccc3n2)c1

IC50 [1]: 60 nM
SMILES: COc1cccc(-c2cc(-n3cc(CNCC4CCCCC4)c4ccccc43)ccn2)c1

IC50 [1]: 623 nM
SMILES: COc1cccc(-c2cc(C(=O)N3CCN(Cc4ccccc4)CC3)c3ccccc3n2)c1

IC50 [26]: 39 nM
SMILES: COc1cccc(-c2cc(-n3cc(CNCC4CCCCC4)c4cc(F)ccc43)ccn2)c1
